SR-BI DiI-HDL act = SR-BI HDL lipid transfer activation. 320,000 compounds, 0.096% hits. CHO ldlA[mSR-BI] cells, DiI-HDL uptake fluorescence, 3 h; 100 = double the neutral-control signal. activation, % at 12.5 µM;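 active means mean replicate activation of at least 60% and every replicate at or above 60%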;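 further: 0% = median plate neutral-control signal and 100% = twice that signal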
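Test system: SR-BI-overexpressing, LDLR-lacking CHO cells; Medium: Ham's F12 with 0.5% BSA, HEPES 25 mM, pH 7.4; Schedule: 3 h, 37 °C; Technique: bottom-read fluorescence, 550/595 nm.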
ANO1 block = blocks the mouse calcium-activated chloride channel TMEM16A; 310,000 compounds, 1.2% hits; normalized B-score (activity score, 25-100; higher = stronger inhibition) at 10 µM; Q8BHY3; HEK293 TMEM16A/YFP iodide influx fluorescence, ionomycin;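 active means ratio plate-corrected score three or more library SD toward inhibition, starting fluorescence score within five deviations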;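 further: score derived from kinetic fluorescence span divided by baseline fluorescence per well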
FID counter = displaces DNA intercalator in HCV helicase counter-screen; DNA fluorescent intercalator displacement, fluorescence; inhibition, % at 7.9 µM; 290,000 compounds, 0.17% hits; in the data active means inhibition above about 37%;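 further: 0% = vehicle and 100% = reference compound; higher means more ethidium bromide displaced from hairpin DNA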
SR-BI HDL uptake = mouse SR-BI HDL lipid transfer inhibition; inhibition, % at 12.5 µM; 320,000 compounds, 0.96% hits; Q61009; AID 488896; ldlA[mSR-BI] CHO cells, DiI-HDL uptake fluorescence, 3 h;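 active means mean replicate inhibition of at least 70% and a set share of replicates each scoring 70 or more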;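 further: 0% = median of neutral control wells and 100% = median of positive control wells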
ANO1 activ = activators or potentiators of mouse TMEM16A chloride channel; Q8BHY3; HEK293 TMEM16A/YFP-H148Q/I152L, iodide quench fluorescence; active compounds read low; B-score at 10 µM; 340,000 compounds, 0.3% hits; AID 623877;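 active means fluorescence-ratio B-score plate-corrected deviation score at least 3 library SD below zero, with starting fluorescence score within 5 deviations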;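 further: channel opened by trigger with iodide after compound preincubation; score built on the fluorescence ratio of max minus min over baseline; more negative score means more quench and so TMEM16A activation or potentiation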
Kir21 inh = Kir2.1 (mouse) channel inhibition. 310,000 compounds, 0.85% hits. B-score at 10 µM. P35561. AID 1672. HEK293-Kir2.1, FluxOR thallium flux fluorescence; active compounds read low;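 active means fluorescence ratio B-score at or below minus 3 SD of library scores, with starting-brightness B-score within 2 SD, cut at about -4.2 in these data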;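 further: channel flux triggered by added potassium and thallium sulfate stimulus; B-score of peak minus minimum fluorescence over baseline after thallium stimulus; more negative B-score means stronger Kir2.1 block with less thallium influx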
Target sequence (P35561 whole entry, looked up): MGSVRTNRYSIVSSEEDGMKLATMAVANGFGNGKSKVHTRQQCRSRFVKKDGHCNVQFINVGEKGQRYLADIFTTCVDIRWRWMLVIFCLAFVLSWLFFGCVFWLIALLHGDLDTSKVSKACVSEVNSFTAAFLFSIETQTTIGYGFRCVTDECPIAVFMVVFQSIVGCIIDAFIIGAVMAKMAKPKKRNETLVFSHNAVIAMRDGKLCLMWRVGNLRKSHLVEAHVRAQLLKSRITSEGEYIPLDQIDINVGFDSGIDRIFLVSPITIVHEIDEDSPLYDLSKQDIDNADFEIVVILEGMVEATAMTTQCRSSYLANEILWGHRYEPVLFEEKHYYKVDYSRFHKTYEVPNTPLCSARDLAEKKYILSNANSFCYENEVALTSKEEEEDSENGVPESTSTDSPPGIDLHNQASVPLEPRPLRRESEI
Numbers without * were called inactive; i = inactive; x = no result shown. Hits are enriched below; roughly 3% of the tested compounds scored in any of these assays.

SMILES | SR-BI DiI-HDL act | ANO1 block | FID counter | SR-BI HDL uptake | ANO1 activ | Kir21 inh
CC1=CC(C)(C)n2c(O)c(N=N)c3cc(C)cc1c32 | -9 | i | -15 | 9 | i | -8.7*
Cc1ccc(-c2nc(NCCN3CCOCC3)c3ccccc3n2)cc1 | -25 | i | 46* | 25 | i | 0.01
CC(Oc1ccc(F)cc1)C(=O)Nc1cc(S(=O)(=O)N2CCOCC2)ccc1N1CCCCC1 (configuration not stated) | 18 | i | x | -18 | i | -2.5
COc1ccc(NC(=O)/C(C#N)=C\c2cc(C)n(-c3ccc(Oc4ccc([N+](=O)[O-])cn4)cc3)c2C)cc1 | -75 | i | -8 | 75* | i | 0
COc1ccc(NS(=O)(=O)c2ccc(C)c(NC(=O)NC3CCCCC3)c2)cc1 | -15 | i | -16 | 15 | i | 0.28
CC(C)(C)NS(=O)(=O)c1ccc(NC(=O)CS(=O)(=O)Cc2ccccc2)cc1 | 17 | i | -26 | -17 | i | 0.97
O=S(=O)(Nc1cc(S(=O)(=O)N2CCOCC2)ccc1O)c1ccc2c(c1)OCCCO2 | 2 | x | x | -2 | -22* | x
CCn1c(COc2cccc3ccccc23)nnc1SCC(=O)OC1CCCCC1 | -3 | 100* | -33 | 3 | i | -1.2
CNC[C@H](CC1CCCCC1)NC[C@H](Cc1ccccc1)NCCC12CC3CC(CC(C3)C1)C2 | 38 | 100* | 28 | -38 | i | -8.2*
CCCCCCCCN1[C@@H](CC(=O)OCC)c2cc(F)ccc2S1(=O)=O | -28 | 25* | x | 28 | i | -0.71
CC(C)c1ccccc1NC(=O)COC(=O)Cc1c[nH]c2ccccc12 | 17 | i | -18 | -17 | i | -5.4*
COC(=O)/C(=C\Nc1ccc(Cl)cc1Cl)NC(=O)c1ccc(OC)cc1 | -83 | i | -9 | 83* | i | -1.2
Nc1ccc2c(c1)C(=O)C(=O)c1ccccc1-2 | -5 | 25* | 10 | 5 | i | 0.08
CNc1nc(N/N=C/c2cc3c(cc2[N+](=O)[O-])OCO3)nc(Nc2ccccc2)n1 | -87 | i | -10 | 87* | i | 0.13
CCN1CCN(c2ccc(NC(=O)CCc3c(C)nc4c(-c5ccccc5)c(C)nn4c3C)cc2)CC1 | -23 | i | 41* | 23 | i | -0.3
Cc1nn(C)c(C(=O)NC(=S)Nc2ccccc2Br)c1Cl | -4 | i | -19 | 4 | -6.7* | -0.23
NS(=O)(=O)c1ccc(N2N=C(c3ccccc3)CC2c2cccc(F)c2)cc1 (configuration not stated) | -34 | i | -13 | 34 | i | -1.6
C=CCc1ccc(OCC(O)CN2CCN(Cc3ccc(Cl)cc3)CC2)c(OC)c1 (configuration not stated) | -15 | i | 9 | 15 | i | -8.3*
CC(=O)Nc1ccc(NC(=O)C(C)OC(=O)CNS(=O)(=O)c2cccc(Cl)c2)cc1 (configuration not stated) | 4 | i | -8 | -4 | i | -0.4
O=C(Cc1cccs1)Nc1ccc(F)c(S(=O)(=O)N2CCOCC2)c1 | 8 | x | x | -8 | i | x
CN(C)CCCNC(=O)c1ccc(-c2nc(-c3ccc(Cl)cc3)cs2)cc1 | -21 | i | 17 | 21 | i | -4.7*
Cc1csc2c(=O)sc(NC(=O)c3cccs3)nc12 | 2 | i | 1 | -2 | i | 1.1
COCCOC(=O)/C(=C/c1ccc(OC(=O)c2ccccc2)cc1)C(C)=O | x | i | -4 | x | i | -14*
O=c1c2cccc3c2c(nn1CN1CCOCC1)-c1ccccc1-3 | 15 | i | -3 | -15 | i | 0.62
O=C(O)c1ccc(C=NN=C2c3ccccc3-c3ccccc32)cc1 | 2 | x | x | -2 | -4.8* | x
SMILES | SR-BI DiI-HDL act | ANO1 block | FID counter | SR-BI HDL uptake | ANO1 activ | Kir21 inh
C=CCNc1ncnc2c1[nH]c1ccccc12 | 3 | i | 8 | -3 | i | -0.09
Cc1c(C(=O)Nc2nc3ccccc3[nH]2)oc2ccc(Br)cc12 | 3 | i | 4 | -3 | -4.6* | -2.4
Fc1ccc(COc2ccc(Br)cc2CNCc2ccncc2)cc1 | -19 | i | 10 | 19 | i | -4.4*
CSCCC(NC(=O)c1ccco1)C(=O)NNC(=O)c1n[nH]c(=O)c2ccccc12 (configuration not stated) | 27 | x | x | -27 | i | x
CC(C)Oc1ccc(Cn2c(=O)sc3ccccc32)cc1 | x | 25* | -13 | x | i | 1.1
Cc1nn2c(NC(C)C)c3c(nc2c1-c1ccccc1)CCC3 | 104* | i | -21 | -104 | i | 0.56
O=C(COc1cc2oc(=O)c3c(c2cc1Cl)CCC3)Nc1ccc(CN2CCOCC2)cc1 | -3 | i | 12 | 3 | i | 0.36
COc1cc(C(=O)Nc2ccc(S(=O)(=O)N3CCc4ccccc43)cc2)cc(OC)c1OC | -11 | i | -15 | 11 | i | 0.29
CC1CCN(C(=O)CSc2nnc(CNC(=O)c3ccco3)o2)CC1 | -6 | i | -3 | 6 | -15* | -0.56
CCc1ccc(CCC(=O)Nc2ccc(C(C)=O)cc2)o1 | -29 | i | -8 | 29 | i | -0.03
CCN1CCN(C(c2cccs2)C(C)NC(=S)Nc2cc(C)ccc2C)CC1 (configuration not stated) | x | i | 4 | x | i | -5.5*
CCOc1ccc(-c2nc(S(=O)(=O)c3ccccc3)c(N3CCC(C(N)=O)CC3)o2)cc1 | 21 | i | -29 | -21 | i | -1.1
CC(O)CN(CC(C)O)c1ccc2c(c1)Cc1cc([N+](=O)[O-])ccc1-2 (configuration not stated) | -89 | x | x | 89* | i | x
O=C1C(C=NCc2ccccn2)=C(O)c2ccccc21 | 11 | 25* | 1 | -11 | i | -0.03
CC1(C(=O)OCC(=O)NC(=O)NCc2ccccc2)CC1(Cl)Cl (configuration not stated) | 62* | i | -18 | -62 | i | -0.54
S=C(NCc1ccc2c(c1)OCO2)NC1CCN(Cc2ccccc2)CC1 | -15 | i | 15 | 15 | i | -12*
CC1CC(C)CN(C(=O)c2cccc(S(=O)(=O)NCc3ccccc3)c2)C1 (configuration not stated) | -6 | x | x | 6 | i | x
CCCC(=O)N1CCN(c2nc(CC(C)C)c3c(c2C#N)CCC3)CC1 | -42 | i | -35 | 42 | i | -0.36
